Measured values: ChEMBL document CHEMBL4308909, “Synthesis, Antioxidant Activity and Cytotoxicity of N-Functionalized Organotellurides” (Bioorg Med Chem, 2019)
Converted amounts (≈) assume the structure as drawn. The source made the active and inactive calls. The rule behind the calls is not given here.

Columns and labels:
[1] = Antioxidant activity assessed as ferric ion reducing activity by measuring trolox equivalents after 40 mins by FRAP assay; format: functional
In short: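 Samples at several concentrations incubated with reagent at 37 °C for 40 min in the dark, absorbance read at 593 nm. Expressed as trolox equivalent antioxidant capacity. Quercetin reference.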

[2] = Antioxidant activity assessed as ABTS radical scavenging activity after 16 hrs by spectrophotometric analysis; format: functional
In short: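 ABTS radical cation generated from ABTS (7 mmol L⁻¹) plus potassium persulfate (140 mmol L⁻¹), 16 h at room temperature in the dark, diluted in ethanol to absorbance 0.70 at 734 nm. Sample added at several concentrations, read at 734 nm after 6 min. Trolox calibration curve (20–600 μmol L⁻¹) in ethanol, results in mmol TE g⁻¹. Quercetin reference.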

[3] = system: L929; assay: Cytotoxicity against mouse L929 cells assessed as reduction in cell viability at 3.9 to 15.6 ug/ml after 24 hrs by neutral red staining-based spectrophotometric analysis; conditions: l929, 24 h
In short: (§1)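 L929 fibroblasts grown in DMEM with 2 mM L-glutamine, 10% FBS, penicillin/streptomycin, 37 °C, 5% CO₂. Cells seeded at 2.5 × 10⁵ cells ml⁻¹ and treated after 24 h with 1.95–15.625 μg mL⁻¹ for 24 h (DMSO ≤1.5% final). Neutral red (40 μg mL⁻¹) for 3 h, fixed, dye extracted with ethanol/acetic acid, read at 540 nm. Compared with negative control by Tukey's test.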

[4] = Antioxidant activity of the compound assessed as DPPH radical scavenging activity after 30 mins by spectrophotometric method; format: functional
In short: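 Methanolic DPPH (130 μmol L⁻¹ before mixing, 1:1 with sample) mixed with methanolic samples at several concentrations, 30 min at room temperature in the dark, absorbance at 517 nm. Percent scavenging calculated against a methanol-plus-DPPH control. IC50 from linear regression, triplicate. Quercetin reference.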

[5] = system: L929; assay: Cytotoxicity against mouse L929 cells assessed as reduction in cell viability at 1.9 ug/ml after 24 hrs by neutral red staining-based spectrophotometric analysis; conditions: l929, 24 h; in short: as §1
[6] = system: L929; assay: Cytotoxicity against mouse L929 cells assessed as reduction in cell viability at 1.9 to 15.6 ug/ml after 24 hrs by neutral red staining-based spectrophotometric analysis; conditions: l929, 24 h; in short: as §1

| Structure (SMILES) | Activity [1] | Activity [2] | Activity [3] | IC50 [4] | Activity [5] | Activity [6] |
| --- | --- | --- | --- | --- | --- | --- |
| CCCC[Te]c1ccc(C(C)NCc2ccccc2)cc1 (centres undefined) | inactive | inactive | Non-Toxic | 11.41 µg/mL | – | – |
| C=CCNC(C)c1ccc([Te]CCCC)cc1 (centres undefined) | – | – | – | > 100 µg/mL | – | – |
| CCCC[Te]c1ccc(C(C)N)cc1 (centres undefined) | Active | Active | Toxic | 12.07 µg/mL | Non-Toxic | – |
| CCCC[Te]c1ccc(/C(C)=N/N)cc1 | – | – | – | 5.08 µg/mL | – | Non-Toxic |
| CCCC[Te]c1ccc(C(C)NCC(C)C)cc1 (centres undefined) | inactive | inactive | Non-Toxic | 12.49 µg/mL | – | – |
| CCCC[Te]c1cccc(C(C)N)c1 (centres undefined) | Active | Active | Toxic | 19.22 µg/mL | Non-Toxic | – |
| CCCC[Te]c1ccc(/C(C)=N/O)cc1 | Active | Active | Toxic | 7.79 µg/mL | Non-Toxic | – |
| CCCC[Se]c1cccc(C(C)N)c1 (centres undefined) | – | – | – | > 100 µg/mL | – | – |
| O=c1c(O)c(-c2ccc(O)c(O)c2)oc2cc(O)cc(O)c12 [QUERCETIN] | Active | Active | – | 2.54 µg/mL (≈ 8.4 µM) | – | – |
| CCCC[Te]c1cccc(/C(C)=N/O)c1 | Active | Active | Toxic | 5.12 µg/mL | Non-Toxic | – |
| CCCCNC(C)c1ccc([Te]CCCC)cc1 (centres undefined) | inactive | inactive | Non-Toxic | 8.63 µg/mL | – | – |
| CCCC[Se]c1ccc(C(C)N)cc1 (centres undefined) | – | – | – | > 100 µg/mL | – | – |
| CCCC[Se]c1ccc(C(C)NCC(C)C)cc1 (centres undefined) | – | – | – | > 100 µg/mL | – | – |
| C/C(=N\O)c1ccc([Te]CCCO)cc1 | inactive | – | – | 13.06 µg/mL | – | Non-Toxic |
